Activity calls are given as the source filed them. The calls are words filed in the database; no cut-off is given here.
Tests used:
Type in all cases: functional, organism-based
Mus musculus [1] = assay: Antiulcerative colitis activity in C57BL/6 mouse assessed as recovery of DSS-induced body weight loss at 7.5 to 30 mg/kg, ip qd administered on day 6 to 12 post DSS-challenge measured on day 9
Outline: (§1)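 In male C57BL/6 mice given 2.0% (w/v) DSS in drinking water days 0–5, then dosed ip daily days 6–12 (n = 8), body weight was checked daily. Change was also taken as weight before induction minus weight just before sacrifice on day 13.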

Mus musculus [2] = assay: Antiapoptotic activity in C57BL/6 mouse assessed as reduction of DSS-induced cleaved caspase-9 level in colon at 7.5 to 30 mg/kg, ip qd administered on day 6 to 12 post DSS-challenge measured on day 13 by Western blotting analysis
Outline: (§2)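 Male C57BL/6 mice (7–8 wk) given 2.0% (w/v) DSS in drinking water days 0–5. Colitic mice were selected on day 6 and dosed ip once daily, days 6–12, saline vehicle; n = 8/group. Day 13: colon homogenized in RIPA, 50 μg protein run on 10–12% SDS-PAGE. Blots probed for cleaved caspase-3/-9, detected by ECL, β-actin for loading, densitometry; n = 5.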

Mus musculus [3] = assay: Antiapoptotic activity in C57BL/6 mouse assessed as reduction of DSS-induced cleaved caspase-3 level in colon at 7.5 to 30 mg/kg, ip qd administered on day 6 to 12 post DSS-challenge measured on day 13 by Western blotting analysis; outline: as §2
Mus musculus [4] = assay: Antiinflammatory activity in DSS-induced acute colitis C57BL/6 mouse model assessed as upregulation of IkappaB-alpha protein expression at 15 to 30 mg/kg, ip qd administered on day 6 to 12 post DSS-challenge measured on day 13 by Western blotting analysis
Outline: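 Male C57BL/6 mice received 2.0% DSS water for 5 days, then daily ip dosing in saline on days 6–12. On day 13, colon tissue was homogenized in ice-cold RIPA (0.1 g/mL). 50 μg protein was blotted on nitrocellulose and probed for IκBα overnight at 4 °C. ECL detection, normalized to β-actin by densitometry; n = 5.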

Mus musculus [5] = assay: Antiinflammatory activity in DSS-treated C57BL/6 mouse assessed as effect on IL-10 production in colon at 7.5 to 30 mg/kg, ip qd administered on day 6 to 12 post DSS-challenge measured on day 13 by ELISA
Outline: (§3)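 Colitis induced in male C57BL/6 mice with 2.0% (w/v) DSS drinking water for days 0–5, then ip once daily days 6–12 (saline vehicle); 8 mice/group. Day 13: colon homogenized in phosphate buffer with Tween-20, PMSF, benzethonium chloride, EDTA and aprotinin, spun 16000g 15 min at 4 °C. TNF-α, IL-1β, IL-6 and IL-10 measured by ELISA, normalized to Bradford protein, reported as pg/mg.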

Mus musculus [6] = assay: Antiinflammatory activity in ip dosed C57BL/6 mouse assessed as reduction of DSS-induced IL-6 production in colon administered qd on day 6 to 12 post DSS-challenge measured on day 13 by ELISA; outline: as §3
Mus musculus [7] = assay: Antiinflammatory activity in ip dosed C57BL/6 mouse assessed as reduction of DSS-induced IL-1beta production in colon administered qd on day 6 to 12 post DSS-challenge measured on day 13 by ELISA; outline: as §3
Mus musculus [8] = assay: Antiinflammatory activity in ip dosed C57BL/6 mouse assessed as reduction of DSS-induced TNF-alpha production in colon administered qd on day 6 to 12 post DSS-challenge measured on day 13 by ELISA; outline: as §3
Mus musculus [9] = assay: In vivo inhibition of myeloperoxidase activity in colon homogenates of DSS-induced acute colitis C57BL/6 mouse model at 7.5 to 30 mg/kg, ip qd administered on day 6 to 12 post DSS-challenge measured on day 13
Outline: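 Day 13 colons from DSS-colitic male C57BL/6 mice (2.0% DSS for 5 days; ip daily days 6–12; n = 8) were homogenized in 0.5% HTAB (1 mL/100 mg) and spun 19000g 15 min at 4 °C. Supernatant was mixed with 50 mmol pH 6.0 phosphate buffer containing 0.0005% o-dianisidine and 0.1% H2O2. Rate of OD460 change at 25 °C was read and expressed as units/g wet tissue.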

Mus musculus [10] = assay: Antiulcerative colitis activity in C57BL/6 mouse assessed as attenuation of DSS-induced lesions formation at 7.5 to 30 mg/kg, ip qd administered on day 6 to 12 post DSS-challenge measured on day 13 by hematoxylin/eosin staining-based assay
Outline: (§4)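 DSS colitis (2.0% in drinking water, 5 days) in male C57BL/6 mice treated ip once daily days 6–12, n = 8. Day 13 colons opened, washed in ice-cold PBS, fixed overnight in 4% paraformaldehyde, paraffin-embedded. 5 μm sections stained with H&E and scored histologically, including inflammation severity.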

Mus musculus [11] = assay: Antiulcerative colitis activity in C57BL/6 mouse assessed as attenuation of DSS-induced crypt destruction at 7.5 to 30 mg/kg, ip qd administered on day 6 to 12 post DSS-challenge measured on day 13 by hematoxylin/eosin staining-based assay; outline: as §4
Mus musculus [12] = assay: Antiulcerative colitis activity in C57BL/6 mouse assessed as inhibition of DSS-induced shortening of colon length at 30 mg/kg, ip qd administered on day 6 to 12 post DSS-challenge measured on day 13; set-up: dose 30 mg/kg
Outline: (§5)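 Mice (male C57BL/6, 20–24 g) drank 2.0% DSS for 5 days. Animals with weight loss, diarrhea and bleeding on day 6 were randomized and given ip doses once daily to day 12, saline as vehicle; n = 8. Colon length was measured after sacrifice on day 13.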

Mus musculus [13] = assay: Antiulcerative colitis activity in ip dosed C57BL/6 mouse assessed as inhibition of DSS-induced shortening of colon length administered qd on day 6 to 12 post DSS-challenge measured on day 13; outline: as §5
Mus musculus [14] = assay: Antiulcerative colitis activity in C57BL/6 mouse assessed as recovery of DSS-induced body weight loss at 7.5 to 30 mg/kg, ip qd administered on day 6 to 12 post DSS-challenge measured on day 8; outline: as §1
Mus musculus [15] = assay: Antiulcerative colitis activity in DSS-induced acute colitis C57BL/6 mouse model assessed as decrease in disease activity index at 15 to 30 mg/kg, ip qd administered on day 6 to 12 post DSS-challenge measured on day 13
Mus musculus [16] = assay: Antiulcerative colitis activity in C57BL/6 mouse assessed as attenuation of DSS-induced inflammatory cell infiltration at 7.5 to 30 mg/kg, ip qd administered on day 6 to 12 post DSS-challenge measured on day 13 by hematoxylin/eosin staining-based assay; outline: as §4

O=C(O[C@@H]1O[C@@H]2COC(=O)c3cc(O)c(O)c(O)c3-c3c(cc(O)c(O)c3O)C(=O)O[C@H]([C@H]1O)[C@@H]2O)c1cc(O)c(O)c(O)c1
Activity (Mus musculus [1]): Active | Activity (Mus musculus [2]): Active | Activity (Mus musculus [3]): Active | Activity (Mus musculus [4]): Active | Activity (Mus musculus [5]): inactive | Activity (Mus musculus [6]): Dose-dependent effect | Activity (Mus musculus [7]): Dose-dependent effect | Activity (Mus musculus [8]): Dose-dependent effect | inhibition (Mus musculus [9]): Active | Activity (Mus musculus [10]): Active | Activity (Mus musculus [11]): Active | inhibition (Mus musculus [12]): Active | inhibition (Mus musculus [13]): Dose-dependent effect | Activity (Mus musculus [14]): Active | Activity (Mus musculus [15]): Active | Activity (Mus musculus [16]): Active

— ChEMBL document CHEMBL3091459, “Inhibitory effect of the gallotannin corilagin on dextran sulfate sodium-induced murine ulcerative colitis” (J Nat Prod, 2013)
